According to ChEMBL document CHEMBL2331158, “Isocoumarin derivatives and benzofurans from a sponge-derived Penicillium sp. fungus” (2013):
In brackets after ≈: the same amount, converted by molar mass. Activity calls are given as the source filed them. No cut-off for these calls is given here.

Legend:
HL-60 = assay: Cytotoxicity against human HL60 cells assessed as cell viability after 6 days by MTT assay; format: functional, cell-based
A549 = assay: Cytotoxicity against human A549 cells assessed as cell viability after 6 days by MTT assay; format: functional, cell-based
Vibrio parahaemolyticus = assay: Antibacterial activity against Vibrio parahaemolyticus ATCC 17802 assessed as growth inhibition after 18 hrs by broth dilution method; format: functional; conditions: ATCC 17802, 18 h
In short: (§1)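 Conventional broth dilution assay, run across a panel of nine bacterial strains (Gram-positive and Vibrio species included), with ciprofloxacin as the positive control.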

Bacillus cereus = assay: Antibacterial activity against Bacillus cereus ACCC 11077 assessed as growth inhibition after 18 hrs by broth dilution method; conditions: ACCC 11077, 18 h
Staphylococcus aureus = assay: Antibacterial activity against Staphylococcus aureus ATCC 27154 assessed as growth inhibition after 18 hrs by broth dilution method; format: functional; conditions: ATCC 27154, 18 h; in short: as §1
K562 = assay: Cytotoxicity against human K562 cells assessed as cell viability after 6 days by MTT assay; format: functional, cell-based
Staphylococcus = assay: Antibacterial activity against Staphylococcus albus ATCC 8799 assessed as growth inhibition after 18 hrs by broth dilution method; format: functional; conditions: ATCC 8799, 18 h; in short: as §1

| MIC (Bacillus cereus) | MIC (Staphylococcus aureus) | MIC (Staphylococcus) | SMILES | Activity (HL-60) | Activity (A549) | MIC (Vibrio parahaemolyticus) | Activity (K562) |
| --- | --- | --- | --- | --- | --- | --- | --- |
| > 25 µM | > 25 µM | 12.5 µM (≈ 3.13 µg/mL) | COc1cc(O)cc2c(COC(C)=O)c(C)oc12 [PENICIFURAN B] | inactive | inactive | > 25 µM | inactive |
| 12.5 µM (≈ 2.4 µg/mL) | 12.5 µM (≈ 2.4 µg/mL) | 25 µM (≈ 4.8 µg/mL) | Cc1oc2c(O)cc(O)cc2c1C=O [PENICIFURAN C] | inactive | inactive | > 25 µM | inactive |
| 25 µM (≈ 4.8 µg/mL) | > 25 µM | 25 µM (≈ 4.8 µg/mL) | CC(=O)c1coc2c(O)cc(O)cc12 [PENICIFURAN D] | inactive | inactive | 25 µM (≈ 4.8 µg/mL) | inactive |
| > 25 µM | 12.5 µM (≈ 2.98 µg/mL) | > 25 µM | O=c1oc(CO)c(CO)c2cc(O)cc(O)c12 [PENICIMARIN F] | inactive | inactive | > 25 µM | inactive |

Continued, molecule first:

| SMILES | MIC (Bacillus cereus) | MIC (Staphylococcus aureus) | MIC (Staphylococcus) | Activity (HL-60) | Activity (A549) | MIC (Vibrio parahaemolyticus) | Activity (K562) |
| --- | --- | --- | --- | --- | --- | --- | --- |
| CC(O)c1coc(=O)c2c(O)cc(O)c(O)c12 (stereo not given) | 6.25 µM (≈ 1.49 µg/mL) | 12.5 µM (≈ 2.98 µg/mL) | > 25 µM | inactive | inactive | 6.25 µM (≈ 1.49 µg/mL) | inactive |
| CC(=O)CCC[C@@H]1Cc2cccc(O)c2C(=O)O1 [ASPERGILLUMARIN A] | > 25 µM | > 25 µM | 12.5 µM (≈ 3.1 µg/mL) | inactive | inactive | > 25 µM | inactive |
| C[C@H](O)CCC[C@@H]1Cc2cccc(O)c2C(=O)O1 [ASPERGILLUMARIN B] | > 25 µM | > 25 µM | 12.5 µM (≈ 3.13 µg/mL) | inactive | inactive | > 25 µM | inactive |
| O=C(O)c1cn(C2CC2)c2cc(N3CCNCC3)c(F)cc2c1=O [CIPROFLOXACIN] | 0.625 µM (≈ 0.207 µg/mL) | 0.16 µM (≈ 0.053 µg/mL) | 0.312 µM (≈ 0.103 µg/mL) | – | – | 0.16 µM (≈ 0.053 µg/mL) | – |
| COc1cc(O)cc2c(CO)c(C)oc12 [PENICIFURAN A] | 12.5 µM (≈ 2.6 µg/mL) | 25 µM (≈ 5.21 µg/mL) | 3.13 µM (≈ 0.652 µg/mL) | inactive | inactive | 25 µM (≈ 5.21 µg/mL) | inactive |
